Pf gamet viab = inhibitors of late stage P. falciparum gametocyte viability; P. falciparum stage V gametocytes, ATP luminescence, 24 h; inhibition, % at 10.9 µM; AID 743093; 0.065% of 150,000 active;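 active = inhibition above the mean plus 3 SD of compounds within the control limits, set per campaign, cut at about 38% in these data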;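 also: 0% = DMSO wells and 100% = medium only without gametocytes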
Calb biofilm kill = mixture kills Candida albicans biofilm cells; C. albicans biofilm persisters + clotrimazole, fluorescence viability; primary screen in compound mixtures of four per well; inhibition, % at 7.6 µM; 0.02% of 120,000 active;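 active = inhibition above 30.3% in the primary screen of four-compound pools, then above 30% when the compound was retested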;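 also: compounds exposed to preformed 24 h biofilms for 48 h; 0% = untreated biofilm control and 100% = clotrimazole plus chlorhexidine kill blank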
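System: C. albicans CAF4-2 wild-type biofilms; Medium: RPMI/MOPS medium, pH 7.0; Reagent: Clotrimazole, 50 µg/mL; Times: biofilm formation 24 h, compound exposure 48 h, 37 °C; Detection: 2-h Alamar Blue fluorescence, 535/590 nm excitation/emission; Evaluation: percent inhibition of biofilm viability.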
Starred values were filed as active, the others as inactive. Shown are actives, neighbours in structure and some others; about 0.078% of the full set was active somewhere.

COc1cccc2sc(Nc3nc(-c4cc5ccccc5oc4=O)cs3)nc12 was read as Calb biofilm kill 10.7.
`Cc1nn(Cc2ccc(C(=O)N3N=C(C(F)F)CC3(O)C(F)F)o2)c(C)c1[N+](=O)[O-]` (stereo not drawn) gave Pf gamet viab -3.7 and Calb biofilm kill 15.3.
For CCCCCCSc1ccc([C@@H]2[C@@H]3C(=O)N(C)C(=O)[C@@H]3[C@]3(C(=O)OC)CCCCN23)cc1 the results were Pf gamet viab -7.7.
For OC[C@@H](O)[C@H](O)C(/C=N/Nc1ccccc1)=N\Nc1ccccc1 the results were Pf gamet viab -21.4 and Calb biofilm kill 18.9.
`COc1cccc(=O)c2c(C)n(C)c(C)c12` gave Pf gamet viab 38.8*.
For COc1cccc2sc(Nc3nc(-c4ccncc4)cs3)nc12 the results were Pf gamet viab 49.8* and Calb biofilm kill -1.6.
For COc1ccccc1NC(=O)c1cc(Cl)ccc1NC(=O)c1ccco1 the results were Pf gamet viab 10.9.
O=C(O)c1cc2c(ccc3ccccc32)oc1=O was read as Pf gamet viab -0.3.
CCc1nnc(NS(=O)(=O)c2ccc(NC(=S)NC(=O)/C=C/c3ccc(OC)cc3)cc2)s1 was read as Pf gamet viab -15.2 and Calb biofilm kill 12.0.
Screening CC1CCCN(CC(O)COCc2ccc3c(c2)OCO3)C1 (stereo not drawn) returned Pf gamet viab -11.2 and Calb biofilm kill 2.3.
`CCOC(=O)c1cc2c(ccc3ccccc32)oc1=O` gave Pf gamet viab 48.1* and Calb biofilm kill 27.2.
Screening COc1ccc2nc(NC(=O)c3cccc(-c4cc5ccccc5oc4=O)c3)sc2c1 returned Pf gamet viab 49.0* and Calb biofilm kill 15.4.
Screening CCOc1ccc(OCCOCCOc2ccccc2Cl)cc1 returned Pf gamet viab -2.9 and Calb biofilm kill 9.2.
O=C(Nc1ccc(-c2ccccc2)cc1)c1ccccc1 was read as Pf gamet viab -1.4.
For OCC[C@@H]1C[C@H](O)[C@@H](O)[C@]2(OCCc3ccccc32)O1 the results were Pf gamet viab 7.0.
For O=C(c1ccc(COc2ccccc2Br)o1)N1N=C(C(F)F)CC1(O)C(F)F (stereo not drawn) the results were Pf gamet viab 48.8* and Calb biofilm kill 13.7.
CCOc1ccccc1N1CCN(C(=O)CC(C)C)CC1 was read as Pf gamet viab 11.1 and Calb biofilm kill 15.0.
Screening Cc1cc(CN(C)Cc2cn(C)nc2-c2ccc(Oc3ccccc3)cc2)on1 returned Pf gamet viab 15.4 and Calb biofilm kill 27.1.
For Cc1ccc(S(=O)(=O)Nc2nc3ccccc3nc2NCC2CCCO2)cc1C (stereo not drawn) the results were Pf gamet viab -23.9 and Calb biofilm kill 9.5.
CCCc1ccc(-c2cc(C(=O)NN3CCOCC3)c3ccccc3n2)cc1 was read as Pf gamet viab 0.7.
COc1ccc(N(CC(=O)Nc2cc([N+](=O)[O-])ccc2C)S(C)(=O)=O)cc1OC was read as Pf gamet viab 7.9 and Calb biofilm kill 15.8.
NNS(=O)(=O)c1ccc(N2CCCC2=O)c([N+](=O)[O-])c1 was read as Pf gamet viab 28.0 and Calb biofilm kill 15.5.
`O=[N+]([O-])c1cccc(-c2ccc3nnc(SCc4cccnc4)n3n2)c1` gave Pf gamet viab -0.2.
CCc1ccc(-c2cc(C(=O)Nn3cnnc3)c3ccccc3n2)cc1 was read as Pf gamet viab 38.5*.
CCOc1cccc(=O)c2c(C)n(C)c(C)c12 was read as Pf gamet viab 3.0.
O=S(=O)(Cc1ccccc1Cl)NCCc1ccc(F)cc1 was read as Pf gamet viab 13.5.
CN(C)c1ccc(/C=C/c2ccc3c4ccccc4ccc3[n+]2-c2ccccc2)cc1 was read as Pf gamet viab -14.0 and Calb biofilm kill 17.9.
For O=C(CSc1nnc(-c2ccc(F)cc2)o1)NC1CCCCC1 the results were Pf gamet viab 43.1* and Calb biofilm kill 21.1.
`CC(=O)Nc1ccc(NC(=O)c2cccc(-c3cc4ccccc4oc3=O)c2)cc1` gave Pf gamet viab -6.1 and Calb biofilm kill 15.4.
Screening CN(C)c1ccc(/C=C/c2ccc3ccccc3[n+]2C)cc1 returned Pf gamet viab 23.4 and Calb biofilm kill 34.5*.
O=C(Cc1cccs1)N1CCN=C1SCc1ccc(Br)cc1 was read as Pf gamet viab -9.0 and Calb biofilm kill -8.7.
Screening Nc1nonc1-n1nnc(C(=O)N/N=C/c2ccccc2Cl)c1COc1ccc(F)cc1 returned Pf gamet viab 2.3 and Calb biofilm kill 15.5.
For Cc1ccc(-c2csc3nc[nH]c(=S)c23)cc1 the results were Pf gamet viab 51.0* and Calb biofilm kill 13.4.
Screening CC(=O)NC(C)c1cc(Cl)c2cccnc2c1O (stereo not drawn) returned Pf gamet viab -38.5.
For Cc1cc(N)n(-c2ccccn2)n1 the results were Pf gamet viab -17.4 and Calb biofilm kill 26.5.
For CCOc1ccccc1N1CCN(C(=O)c2ccc3[nH]c4c(c3c2)CCCC4)CC1 the results were Pf gamet viab 44.5* and Calb biofilm kill -10.7.
C=CCn1c(C)cc(C(=O)CSc2nnc3n(CCC)c(=O)c4ccccc4n23)c1C was read as Pf gamet viab -4.8.
S=c1[nH]cnc2scc(-c3ccc(Br)cc3)c12 was read as Pf gamet viab -9.4 and Calb biofilm kill 3.8.
For COc1ccc(C(=O)c2c3ccc(C(F)(F)F)cc3[n+]([O-])n2CCCN)cc1 the results were Pf gamet viab -2.7.
CC1CCCN(CC(O)CN)C1 (stereo not drawn) was read as Pf gamet viab 47.1* and Calb biofilm kill 5.6.
`CC1(C)CC(NC(=O)c2ccccn2)CC(C)(C)N1O` gave Calb biofilm kill 13.5.
`Oc1c(Cl)cc(Cl)c2cccnc12` gave Pf gamet viab -3.9 and Calb biofilm kill 43.3*.
For COc1ccc(CCN(C)Cc2nc(Cc3ccc(OC)c(OC)c3)no2)cc1OC the results were Pf gamet viab -23.2 and Calb biofilm kill 9.3.
Screening COc1ccc(N2C(=O)CSC23C(=O)N2CCCc4cccc3c42)cc1 (stereo not drawn) returned Pf gamet viab 42.1*.
For COc1ccccc1OCCOCCOc1ccccc1Cl the results were Pf gamet viab 50.8* and Calb biofilm kill -16.2.
For Cc1noc(NC(=O)c2cccc(Cl)c2Cl)c1C#N the results were Calb biofilm kill 8.4.
Screening O=C(CSc1nnc(-c2ccncc2)o1)NC1CCCCC1 returned Pf gamet viab 14.1 and Calb biofilm kill 22.9.
Screening COc1ccc(N=C2C(=O)N3CCCc4cccc2c43)cc1 returned Pf gamet viab -22.5 and Calb biofilm kill 5.2.
For COC(=O)c1cc(NC(=O)c2ccc(-c3ccccc3)cc2)ccc1Cl the results were Pf gamet viab 41.4* and Calb biofilm kill -7.8.
Screening CCc1nnc(NS(=O)(=O)c2ccc(NC(=S)NC(=O)/C=C/c3ccccc3)cc2)s1 returned Pf gamet viab 41.1* and Calb biofilm kill 2.1.
`CCCN(CC1CCCO1)C(=O)CCc1nnc(-c2cc(C)on2)o1` (stereo not drawn) gave Pf gamet viab 13.7 and Calb biofilm kill 4.9.
Screening COc1ccccc1NC(=O)c1ccccc1NC(=O)c1cc(Cl)ccc1NC(=O)c1ccco1 returned Pf gamet viab 39.4*.
For Cc1cc(CN(C)Cc2c(C(=O)N3CCCCCCC3)nc3ccc(Cl)cn23)n[nH]1 the results were Calb biofilm kill 16.8.
CC[C@H]1C(Nc2ccccc2)C[C@@H]2CCN3C(=O)CC[C@H]1[C@H]23 (stereo partly drawn) was read as Pf gamet viab -5.0.

Screens: PubChem, several laboratories
